Screens (PubChem)
Apaf-1 inh: inhibitors of human Apaf-1 apoptosome, primary screen, biochemical, DEVD-Rh110 fluorescence, uHTS; Apoptotic protease-activating factor 1 (Homo sapiens), O14727; reconstituted apoptosome caspase-3 activity; inhibition, % at 20 µM; actives 0.71% (n = 330,000); active means inhibition of at least 40% at 20 µM;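 further: plate controls were DMSO wells for no effect and DEVD-CHO caspase inhibitor wells for full effect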
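Material: reconstituted apoptosome with Apaf-1, cytochrome c, caspase-9, procaspase-3, dATP; medium: pH 7.5 Hepes buffer with CHAPS, BSA, DTT; also added: cytochrome c and DEVD-Rh110 substrate; timing: 30 min plus 50 min, RT; signal: Rh110 fluorescence intensity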
GSTO1 inh: inhibitors of recombinant GSTO1, primary screen, counter-screen for RBBP9 inhibitor project, biochemical, fluorescence polarization; actives 1.1% (n = 300,000); inhibition, % at 5.96 µM; Glutathione S-transferase omega-1 (Homo sapiens), P78417; activity-based probe fluorescence polarization;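 active means inhibition above the campaign mean inhibition plus 3 SD, cut at about 35% in these data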;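 further: 0% = GSTO1-1 with DMSO and 100% = wells lacking GSTO1-1 enzyme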
Target sequence (P78417 whole entry, looked up): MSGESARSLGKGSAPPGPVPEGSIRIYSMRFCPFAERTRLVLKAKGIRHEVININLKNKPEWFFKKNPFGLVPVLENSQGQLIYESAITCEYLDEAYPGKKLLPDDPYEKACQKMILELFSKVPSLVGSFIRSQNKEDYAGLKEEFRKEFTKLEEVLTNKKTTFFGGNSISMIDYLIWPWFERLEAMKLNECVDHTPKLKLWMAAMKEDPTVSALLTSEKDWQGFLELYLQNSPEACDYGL
Rin1 Abl inh: inhibitors of Rin1-Abl protein binding, primary screen, biochemical, TR-FRET | inhibition, % at 7.35 µM | actives 0.4% (n = 360,000) | Tyrosine-protein kinase ABL1 (Homo sapiens) + Ras and Rab interactor 1 (Homo sapiens), …; in the data active means inhibition above about 5%, passing the limit was not always enough
UBC9 SUMO inh: inhibitors of in vitro SUMOylation cascade, primary screen, biochemical, HTRF, uHTS. HTRF SUMOylation assay, SAE1/SAE2 + UBC9. inhibition, % at 35 µM. actives 0.36% (n = 290,000); in the data active means inhibition above about 50%, passing the limit was not always enough
Target sequence (P63279 whole entry, looked up): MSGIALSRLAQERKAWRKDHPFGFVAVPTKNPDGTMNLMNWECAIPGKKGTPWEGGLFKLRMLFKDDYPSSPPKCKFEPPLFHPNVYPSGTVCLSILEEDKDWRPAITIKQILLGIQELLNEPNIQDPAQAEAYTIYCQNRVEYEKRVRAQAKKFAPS
PAD4 inh: human PAD4 inhibitors, primary screen, biochemical, fluorescence polarization, 1536-well format; inhibition, % at 6.36 µM; recombinant PAD4, RCA probe fluorescence polarization; actives 0.41% (n = 330,000);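 active means percent inhibition above a cutoff equal to the mean of all tested compounds plus 3 SD, cut at about 15% in these data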;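 further: 0% = PAD4 with RCA probe and DMSO and 100% = probe without PAD4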
UBC13 polyUb: UBC13 polyubiquitin chain formation inhibitors, primary screen, biochemical, TR-FRET, uHTS | actives 0.47% (n = 330,000) | AID 485273, 2010 | inhibition, % at 20 µM; in the data active means inhibition above about 45%, passing the limit was not always enough
Target sequence (P61088 whole entry, looked up): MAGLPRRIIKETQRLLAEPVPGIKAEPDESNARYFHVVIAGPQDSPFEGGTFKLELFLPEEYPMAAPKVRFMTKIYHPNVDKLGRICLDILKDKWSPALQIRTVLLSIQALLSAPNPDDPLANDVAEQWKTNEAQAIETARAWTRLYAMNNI
GSTO1 confirm: GSTO1 inhibitor hit confirmation, counter-screen for RBBP9 inhibitor project, biochemical, fluorescence polarization, triplicate. shares compounds with GSTO1 inh. recombinant GSTO1, probe fluorescence polarization. inhibition, % at 5.96 µM. actives 54% (n = 2,400). AID 2176, 2009;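 active means inhibition above the primary screen's cutoff, its mean inhibition plus 3 SD, cut at about 35% in these data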;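 further: loss of polarization as inhibitors block binding of rhodamine sulfonate ester activity probe; 0% = GSTO1 with DMSO and 100% = wells lacking GSTO1 enzyme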
PAD4 FP conf: human PAD4 inhibitors, confirmation, biochemical, fluorescence polarization. shares compounds with PAD4 inh. recombinant PAD4, RCA probe fluorescence polarization. inhibition, % at 6.36 µM. actives 28% (n = 1,200). AID 488796, 2010;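 active means mean inhibition across replicates above the hit cutoff set by the earlier primary screen, cut at about 15% in these data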;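 further: inhibitors block active-site labeling by the probe so polarization falls; 0% = PAD4 with probe and DMSO and 100% = probe without PAD4 enzyme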
Apaf-1 inh conf2: Apaf-1 inhibitors, single-dose retest, confirmation, biochemical, fluorescence, DEVD-Rh110, 20 µM. shares compounds with Apaf-1 inh. reconstituted apoptosome, caspase-3 DEVD-Rh110 fluorescence. inhibition, % at 20 µM. actives 25% (n = 1,800);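 active means mean inhibition of at least 40% at 20 µM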;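 further: plate controls were DMSO wells for no effect and DEVD-CHO caspase inhibitor control wells for full effect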
Rh110 interf inh: Rh110 fluorescence interference by putative Apaf-1 inhibitors, confirmation, artefact control for Apaf-1 inhibitor project, biochemical, 20 µM; shares compounds with Apaf-1 inh; quenched caspase reaction; activation (fluorescence interference), % at 20 µM; 1,800 tested, under 10 active;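 active means signal rise of 40% or more at 20 µM, treated as a fluorescence artifact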
Apaf1 inh interf: fluorescence interference of Apaf-1 inhibitor hits, dose response, artefact control for Apaf-1 inhibitor project | shares compounds with Apaf-1 inh | fluorescence interference counterscreen, Apaf-1 assay format | IC50, µM | 460 tested, under 10 active | AID 588538, 2011; call rule not given here
* hit, by the source's call; i = inactive; nt = not tested or not shown. This is a sample that favours compounds with a hit; in the whole collection about 2.2% have one here.

SMILES	Apaf-1 inh	GSTO1 inh	Rin1 Abl inh	UBC9 SUMO inh	PAD4 inh	UBC13 polyUb	GSTO1 confirm	Apaf-1 inh conf2	Rh110 interf inh	others
Nc1ccc2nn(-c3cccc4ccccc34)nc2c1	96*	61*	1	58*	2	-18	7	75*	12	Apaf1 inh interf=>100
CC(OC(=O)CSCC(=O)Nc1ccc(Cl)cc1)C(=O)N(C)Cc1ccccc1 (centres undefined)	nt	nt	2	nt	nt	nt	nt	nt	nt
O=C1c2ccccc2-c2onc3ccc(NCc4ccco4)c1c23	69*	100*	-14	-50	89*	i	53*	30	-50
COc1ccc(Cl)cc1NC(=O)CN(C)Cc1cccs1	24	1	2	-8	-2	16	nt	nt	nt
Cc1ccc(C(=O)N/N=C/c2ccc(-c3ccc(Br)cc3[N+](=O)[O-])o2)o1	42*	66*	-5	5	0	-38	17	27	-5
O=C1c2cccc3cccc(c23)C(=O)N1Cc1ccccc1	1	8	0	0	2	25	nt	nt	nt
COc1cc(CNC(C)c2ccccc2)cc(Br)c1OCc1ccccc1 (centres undefined)	14	-9	-1	-12	1	18	nt	nt	nt
O=C(Nc1cccc(C(F)(F)F)c1)c1ccc2nc(-c3ccco3)c(-c3ccco3)nc2c1	66*	50*	3	32	-26	11	7	44*	2	Apaf1 inh interf=>100
O=C(NCc1ccco1)Nc1ccc(Br)cc1	-4	0	1	-1	6	5	nt	nt	nt
COC(=O)CCCC1=CC2=C(c3ccccc3)C(=O)C(C)(OC(=O)C3CCCC3)C(=O)C2=CN1CC(C)C (centres undefined)	41*	52*	-2	16	-16	-47	6	19	4
O=C(N/N=C/c1ccc(O)cc1)c1ccncc1	9	-5	0	16	0	-7	nt	nt	nt
O=C1NC(=S)N/C1=C/c1cc2c(cc1[N+](=O)[O-])OCO2	88*	83*	1	42	-7	-10	34	81*	1	Apaf1 inh interf=>100
NC(=O)c1ccc(NS(=O)(=O)c2ccc(S(=O)(=O)N3CCCC3)cc2)cc1	nt	nt	-1	nt	nt	nt	nt	nt	nt
COc1cc(C=O)ccc1OCc1ccc(Cl)nc1	-5	10	2	-50	-1	3	nt	nt	nt
O=C(NC(=S)Nc1ccccc1N1CCN(C(=O)c2ccccc2)CC1)c1cccs1	19	-6	2	2	2	-4	nt	nt	nt
CCCCC[n+]1ccn(C2=C([O-])c3ccccc3C(=O)/C2=N\S(=O)(=O)c2ccc(Cl)cc2)c1	70*	66*	-3	11	-4	-60	28	54*	9	Apaf1 inh interf=>100
O=C(O)CC1S/C(=N/N=C/c2ccc(-c3ccccc3[N+](=O)[O-])o2)NC1=O (centres undefined)	73*	62*	-3	25	20*	-42	9	21	2	PAD4 FP conf=-2
O=[N+]([O-])c1cccc(C(=Nc2ccccc2)NO)c1	3	-1	-2	-10	-2	13	nt	nt	nt
Cc1c2ccccc2nc2c(F)c(NCCO)c(F)c(F)c12	54*	62*	7	26	11	-38	13	22	0
O=C1CCC(c2ccccc2)(C2CCN(Cc3ccccc3)CC2)C(=O)N1 (centres undefined)	-4	2	-2	nt	0	13	nt	nt	nt
CCOc1ccc(NC(=O)CSc2nncc(=O)n2N)cc1	9	18	1	-15	15*	-1	nt	nt	nt	PAD4 FP conf=7
Cc1ccc2occ(/C=N/NC(=O)c3ccc(O)cc3)c(=O)c2c1	22	nt	-1	4	nt	5	nt	nt	nt
COc1ccc(OC)c(Nc2cc3ccccc3c(=O)[nH]2)c1	97*	71*	2	nt	39*	-102	6	94*	5	PAD4 FP conf=-1;Apaf1 inh interf=>100
O=C1CC(c2ccc(O)cc2)Oc2cc(O)cc(O)c21 (centres undefined)	-19	14	2	12	0	0	nt	nt	nt
O=C1C(c2ccccc2)=[N+]([O-])c2ccccc21	85*	64*	7	nt	-12	-76	48*	87*	1	Apaf1 inh interf=>100
SMILES	Apaf-1 inh	GSTO1 inh	Rin1 Abl inh	UBC9 SUMO inh	PAD4 inh	UBC13 polyUb	GSTO1 confirm	Apaf-1 inh conf2	Rh110 interf inh	others
C=CCn1c(SCC(=O)Nc2cc(C)on2)nc2ccccc21	nt	nt	-1	nt	nt	nt	nt	nt	nt
COc1ccc(NC(=O)C2CCN(S(=O)(=O)c3cccs3)CC2)cc1OC	3	nt	6	nt	1	4	nt	nt	nt
CCNc1ccccc1CP(=O)(c1ccccc1)c1ccccc1O (centres undefined)	87*	87*	nt	32	11	-48	4	12	-1
Clc1cccc(C2Nc3cccc4cccc(c34)N2)c1	1	32	1	28	1	26	nt	nt	nt
N#CC(C#N)=Cc1ccccc1OCc1ccccc1	8	-2	nt	19	0	3	nt	nt	nt
O/C=c1\ccc2cccc3nc(C(F)(F)F)nc1c23	79*	64*	2	20	-15	-135	76*	86*	-40	Apaf1 inh interf=20*
CCOc1ccc2noc3c2c1C(=O)c1ccccc1-3	76*	40*	-14	8	135*	-130	13	56*	-20	PAD4 FP conf=131*
COc1ccc2ccc3c(c2c1)N=CC1(O3)N(C)c2ccccc2C1(C)C (centres undefined)	13	90*	6	42	59*	-8	5	nt	nt	PAD4 FP conf=6
Cc1c(C(=O)c2ccc(F)cc2F)c2ccccn2c1CCC#N	63*	39*	1	54	9	-61	4	24	10
O=C(COn1nnc2ccc(S(=O)(=O)N3CCOCC3)cc21)NCCc1ccccc1	1	5	-5	nt	-2	-3	nt	nt	nt
